Columns and labels:
MCF7 = assay: In vitro anticancer activity was evaluated for the percentage growth of human breast MCF-7 cell line; type: functional
Outline: (§1)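 Each cell line received a single dose of 10^-4 M, and the read-out was percentage growth.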

SF-268 [1] = assay: In vitro cytotoxicity against human CNS SF-268 cancer cell line; type: functional
Hs-578T = assay: In vitro cytotoxicity against human breast Hs 578.T cancer cell line; type: functional
Nucleic Acid [2] = assay: DNA binding ability by thermal denaturation studies using calf thymus DNA after incubation at 37 degree C for 36 hour; type: nucleic-acid assay; details: Bos taurus
Outline: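 Calf thymus DNA 100 µM with PBD 20 µM (1:5 [PBD]:[DNA]) in 10 mM sodium phosphate + 1 mM EDTA, pH 7.00, incubated at 37 °C for 0, 18 or 36 h. Thermal melting measured; ΔTm taken relative to CT-DNA alone, whose Tm is the mean of 10 separate determinations.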

SR = assay: In vitro cytotoxicity against human leukemia SR cancer cell line; type: functional
SF-268 [3] = assay: In vitro anticancer activity was evaluated for the percentage growth of human (CNS) SF-268 cell line; type: functional; outline: as §1
SW-620 = assay: In vitro cytotoxicity against human colon SW-620 cancer cell line; type: functional
SF-295 = assay: In vitro cytotoxicity against human CNS SF-295 cancer cell line; type: functional
CCRF-CEM = assay: In vitro cytotoxicity against human leukemia CCRF-CEM cancer cell line; type: functional
NCI-H522 = assay: In vitro cytotoxicity against human non-small cell lung NCI-H522 cancer cell line; type: functional
Nucleic Acid [4] = assay: DNA binding ability by thermal denaturation studies using calf thymus DNA after incubation at 37 degree C for 0 hour; type: nucleic-acid assay; details: Bos taurus
NCI-H460 = assay: In vitro anticancer activity was evaluated for the percentage growth of human lung NCI-H460 cell line; type: functional; outline: as §1
UO-31 = assay: In vitro cytotoxicity against human renal UO-31 cancer cell line; type: functional
Nucleic Acid [5] = assay: DNA binding ability by thermal denaturation studies using calf thymus DNA after incubation at 37 degree C for 18 hour; type: nucleic-acid assay; details: Bos taurus

| Structure (SMILES) | ΔTm (Nucleic Acid [2]) [°C] | ΔTm (Nucleic Acid [5]) [°C] | Growth (MCF7) [%] | GI50 (SF-268 [1]) [nM] | GI50 (Hs-578T) [nM] | GI50 (SR) [nM] | Growth (SF-268 [3]) [%] | GI50 (SW-620) [nM] | GI50 (SF-295) [nM] | GI50 (CCRF-CEM) [nM] | GI50 (NCI-H522) [nM] | ΔTm (Nucleic Acid [4]) [°C] | Growth (NCI-H460) [%] | GI50 (UO-31) [nM] |
| --- | --- | --- | --- | --- | --- | --- | --- | --- | --- | --- | --- | --- | --- | --- |
| COc1cc2c(cc1OCCCOc1cc3c(cc1OC)C(=O)N1C[C@@H](F)C[C@H]1C=N3)N=C[C@@H]1C[C@H](F)CN1C2=O | 6.16 | 4.9 | 0 | 2200 |  | 1540 | 0 | 4200 | 1960 |  | 1880 | 3.1 | 0 | 2400 |
| COc1cc2c(cc1OCCCCCOc1cc3c(cc1OC)C(=O)N1C[C@@H](F)C[C@H]1C=N3)N=C[C@@H]1C[C@H](F)CN1C2=O | 17.4 | 16 | 0 | < 10 | < 10 | < 10 | 0 | 20 | < 10 | < 10 | < 10 | 14.2 | 0 | < 10 |
| COc1cc2c(cc1OCCCOc1cc3c(cc1OC)C(=O)N1CCC[C@H]1C=N3)N=C[C@@H]1CCCN1C2=O |  |  |  |  |  |  |  |  |  |  |  | 10.2 |  |  |
| COc1cc2c(cc1O)N=C[C@@H]1CCCN1C2=O |  | 0.7 |  |  |  |  |  |  |  |  |  | 0.3 |  |  |

More lines, main results first:

| ΔTm (Nucleic Acid [2]) [°C] | ΔTm (Nucleic Acid [5]) [°C] | Structure (SMILES) | Growth (MCF7) [%] | GI50 (SF-268 [1]) [nM] | GI50 (Hs-578T) [nM] | GI50 (SR) [nM] | Growth (SF-268 [3]) [%] | GI50 (SW-620) [nM] | GI50 (SF-295) [nM] | GI50 (CCRF-CEM) [nM] | GI50 (NCI-H522) [nM] | ΔTm (Nucleic Acid [4]) [°C] | Growth (NCI-H460) [%] | GI50 (UO-31) [nM] |
| --- | --- | --- | --- | --- | --- | --- | --- | --- | --- | --- | --- | --- | --- | --- |
| 2.2 | 1 | COc1cc2c(cc1O)N=C[C@@H]1C[C@H](F)CN1C2=O | 0 | 350 | 10 | 200 | 0 | 1190 | 320 | 300 | 410 | 0.3 | 0 | 170 |
| 2.25 | 1.5 | COc1cc2c(cc1O)N=C[C@@H]1C[C@@H](F)CN1C2=O |  |  |  |  |  |  |  |  |  | 0.6 |  |  |
| 13.8 | 12.3 | COc1cc2c(cc1OCCCCOc1cc3c(cc1OC)C(=O)N1C[C@@H](F)C[C@H]1C=N3)N=C[C@@H]1C[C@H](F)CN1C2=O |  |  |  |  |  |  |  |  |  | 4.6 |  |  |
| 2.5 | 2 | COc1cc2c(cc1OCc1ccccc1)N=C[C@@H]1C[C@H](F)CN1C2=O | 0 | 10 | < 10 | < 10 | 19 | < 10 | 30 | < 10 | < 10 | 1.1 | 1 | < 10 |

From ChEMBL document CHEMBL1146749, “The effect of C2-fluoro group on the biological activity of DC-81 and its dimers” (2004)
